Experimental data from ChEMBL document CHEMBL1121949, “Species- or isozyme-specific enzyme inhibitors. 8. Synthesis of disubstituted two-substrate condensation products as inhibitors of rat adenylate kinases” (J Med Chem, 1982).
Values joined by “and” are separate entries in the source; they are usually repeats but may differ in a detail not shown here. Equal values may be shown once.

What was measured:
[1] = Inhibitory potency against AK M was calculated using the equation KM(ATP) / Ki(ATP varied)
[2] = Inhibitory potency against AK II was calculated using the equation KM(ATP) / Ki(ATP varied)
[3] = target: T1, Adenylate kinase isoenzyme 1 (Rattus norvegicus, UniProt P39069); assay: Inhibitory activity against rat Adenylate kinase M isoenzyme in the presence of ATP non competitive inhibition
T1 sequence (P39069 whole entry): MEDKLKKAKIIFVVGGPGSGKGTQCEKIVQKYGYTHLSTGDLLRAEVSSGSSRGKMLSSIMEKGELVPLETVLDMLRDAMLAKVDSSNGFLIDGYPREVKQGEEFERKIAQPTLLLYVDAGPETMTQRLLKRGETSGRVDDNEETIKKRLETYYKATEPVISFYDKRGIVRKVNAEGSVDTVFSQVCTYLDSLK
Outline: (§1)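 Rat adenylate kinase isozymes AK II or AK-M were used, with AMP or ATP as the varied substrate. Substrate and inhibitor constants (Ki) came from steady-state kinetics. ATP derivatives, and P1,P5-pentaphosphate derivatives with Ki above 0.10 mM, were added as 1:1 Mg complexes, made by adding MgSO4 to their stock solutions.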

[4] = target: T2, Adenylate kinase 2, mitochondrial (Rattus norvegicus, UniProt P29410); assay: Inhibitory activity against rat adenylate kinase II was determined in the presence of ATP, competitive inhibition; outline: as §1
[5] = target: T2, Adenylate kinase 2, mitochondrial; assay: Inhibitory activity against rat adenylate kinase II was determined in the presence of AMP, competitive inhibition; outline: as §1
[6] = Relative potency inhibitory calculated as the ratio of AK-II/AK-M
[7] = Inhibitory activity against rat adenylate kinase M (AK-M)isoenzyme in the presence of ATP competitive inhibition; outline: as §1
[8] = target: T2, Adenylate kinase 2, mitochondrial; assay: Inhibitory activity against rat adenylate kinase II was determined in the presence of AMP, non competitive inhibition; outline: as §1
[9] = target: T2, Adenylate kinase 2, mitochondrial; assay: Inhibitory activity against rat adenylate kinase II was determined in the presence of ATP, competitive inhibition
[10] = Inhibitory activity against rat adenylate kinase M (AK-M)isoenzyme in the presence of AMP competitive inhibition; outline: as §1
[11] = target: T2, Adenylate kinase 2, mitochondrial; assay: Inhibitory activity against rat adenylate kinase II was determined in the presence of ATP, non competitive inhibition; outline: as §1
[12] = target: T2, Adenylate kinase 2, mitochondrial; assay: Inhibitory activity against rat adenylate kinase II was determined in the presence of AMP, competitive and non competitive inhibition; outline: as §1
[13] = target: T2, Adenylate kinase 2, mitochondrial; assay: Inhibitory activity against rat adenylate kinase II was determined in the presence of AMP; outline: as §1
[14] = target: T1, Adenylate kinase isoenzyme 1; assay: Inhibitory activity against rat Adenylate kinase M isoenzyme in the presence of AMP; outline: as §1
[15] = target: T1, Adenylate kinase isoenzyme 1; assay: Inhibitory activity against rat Adenylate kinase M isoenzyme in the presence of ATP competitive inhibition
[16] = target: T1, Adenylate kinase isoenzyme 1; assay: Inhibitory activity against rat Adenylate kinase M isoenzyme in the presence of ATP; outline: as §1
[17] = target: T2, Adenylate kinase 2, mitochondrial; assay: Inhibitory activity against rat adenylate kinase II was determined in the presence of ATP; outline: as §1
[18] = Inhibitory activity against rat adenylate kinase M (AK-M)isoenzyme in the presence of ATP non competitive; outline: as §1
[19] = Inhibitory activity against rat adenylate kinase M (AK-M)isoenzyme in the presence of AMP non competitive; outline: as §1
[20] = target: T1, Adenylate kinase isoenzyme 1; assay: Inhibitory activity against rat Adenylate kinase M isoenzyme in the presence of ATP non competitive inhibition
[21] = target: T1, Adenylate kinase isoenzyme 1; assay: Inhibitory activity against rat Adenylate kinase M isoenzyme in the presence of ATPnon competitive inhibition; outline: as §1

Row | SMILES | Inhibitory potency [1] | Inhibitory potency [2] | Relative inhibitory potency [6] | Ki [9] | other results
1 | CCSc1nc2c(N)ncnc2n1C1O[C@H](COP(=O)(O)OP(=O)(O)OP(=O)(O)OP(=O)(O)OP(=O)(O)O[C@H](C)[C@H]2OC(n3cnc4c(N)ncnc43)[C@H](O)[C@@H]2O)[C@@H](O)[C@H]1O (stereo partly specified) | 18.4 | 60 | 3.3 | 1.5 µM | Ki [7]: 31 µM; Ki [8]: 2.8 µM; Ki [10]: 31 µM
2 | CCSc1nc2c(N)ncnc2n1C1O[C@H](COP(=O)(O)OP(=O)(O)OP(=O)(O)OP(=O)(O)OP(=O)(O)OC[C@H]2OC(n3cnc4c(N)ncnc43)[C@H](O)[C@@H]2O)[C@@H](O)[C@H]1O (stereo partly specified) | 190 | 1120 | 5.9 | 0.06 µM and 0.08 µM | Ki [7]: 3 µM; Ki [10]: 3.5 µM
3 | Nc1ncnc2c1ncn2[C@@H]1O[C@H](COP(=O)(O)OP(=O)(O)OP(=O)(O)O)[C@@H](O)[C@H]1O [ADENOSINE TRIPHOSPHATE] |  |  |  |  | Ki [3]: 570 µM; Ki [11]: 90 µM
4 | CCC[C@@H](OP(=O)(O)OP(=O)(O)OP(=O)(O)OP(=O)(O)OP(=O)(O)OC[C@H]1OC(n2c(SCC)nc3c(N)ncnc32)[C@H](O)[C@@H]1O)[C@H]1OC(n2cnc3c(N)ncnc32)[C@H](O)[C@@H]1O (stereo partly specified) | 4.8 | 1.7 | 0.36 | 52 µM | Ki [7]: 120 µM; Ki [10]: 160 µM; Ki [12]: 63 µM
5 | Nc1ncnc2c1ncn2[C@@H]1O[C@H](COP(=O)(O)O)[C@@H](O)[C@H]1O [ADENOSINE PHOSPHATE] |  |  |  |  | Ki [13]: 80 µM; Km [14]: 580 µM
6 | CCSc1nc2c(N)ncnc2n1[C@@H]1O[C@H](COP(=O)(O)OP(=O)(O)OP(=O)(O)O)[C@@H](O)[C@H]1O |  |  |  |  | Ki [16]: 6100 µM
7 | CCSc1nc2c(N)ncnc2n1C1O[C@H](COP(=O)(O)OP(=O)(O)OP(=O)(O)OP(=O)(O)OP(=O)(O)OC[C@H]2OC(n3c(SCC)nc4c(N)ncnc43)[C@H](O)[C@@H]2O)[C@@H](O)[C@H]1O (stereo partly specified) | < 0.63 | 14 | > 22 | 10 µM and 6.4 µM | Ki [18]: 600 µM; Ki [19]: 900 µM
8 | Nc1ncnc2c1ncn2[C@@H]1O[C@H](CO)[C@@H](O)[C@H]1O [ADENOSINE] |  |  |  |  | Ki [20]: 82000 µM; Ki [8]: 92000 µM; Ki [11]: 87000 µM

Continued, in another order:

Row | Inhibitory potency [1] | Inhibitory potency [2] | Relative inhibitory potency [6] | Ki [9] | SMILES | other results
9 | < 0.21 | 0.045 |  |  | C[C@H](OP(=O)(O)OP(=O)(O)OP(=O)(O)O)[C@H]1OC(n2cnc3c(N)ncnc32)[C@H](O)[C@@H]1O (stereo partly specified) | Ki [3]: 1800 µM; Ki [4]: 2000 µM
10 | < 0.095 | 0.17 | > 1.8 |  | Nc1ncnc2c1ncn2C1O[C@H](CCP(=O)(O)OP(=O)(O)OP(=O)(O)O)[C@@H](O)[C@H]1O (stereo partly specified) | Ki [3]: 4000 µM; Ki [5]: 540 µM
11 | 1.9 | 0.2 | 0.11 |  | CCC[C@H](OP(=O)(O)OP(=O)(O)OP(=O)(O)O)[C@H]1OC(n2cnc3c(N)ncnc32)[C@H](O)[C@@H]1O (stereo partly specified) | Ki [4]: 450 µM; Ki [15]: 300 µM
12 |  |  | 0.13 |  | C[C@@H](OP(=O)(O)OP(=O)(O)OP(=O)(O)O)[C@H]1OC(n2cnc3c(N)ncnc32)[C@H](O)[C@@H]1O (stereo partly specified) | Ki [16]: 1800 µM; Ki [17]: 2200 µM
13 | < 0.084 | 0.2 | > 2.4 | 450 µM | CCC[C@@H](OP(=O)(O)OP(=O)(O)OP(=O)(O)O)[C@H]1OC(n2cnc3c(N)ncnc32)[C@H](O)[C@@H]1O (stereo partly specified) | Ki [21]: 4500 µM
